Measured values from ChEMBL document CHEMBL2176979, “Ligand-based design, synthesis, and biological evaluation of 2-aminopyrimidines, a novel series of receptor for advanced glycation end products (RAGE) inhibitors” (J Med Chem, 2012).
Active and inactive are the calls of the source. No cut-off for these calls is given here.

Assays:
[1] = tested on: C6; assay: Cytotoxicity against rat C6 cells at 0.1 to 10 uM after 18 hrs; type: cell-based; conditions: c6, 18 h
[2] = tested on: Mus musculus; assay: Inhibition of RAGE-mediated influx of human amyloid beta (1 to 42) into ICR mouse brain at 25 mg/kg, ip administered 20 mins prior to human amyloid beta (1 to 42)-injection measured after 30 mins by ELISA relative to control
[3] = target: Advanced glycosylation end product-specific receptor (Rattus norvegicus) (UniProt Q63495); assay: Inhibition of receptor for advanced glycation end product binding to amyloid beta 42 in rat C6 cells assessed as NFkappaB activation at 0.1 to 10 uM after 18 hrs by reporter gene assay; type: cell-based
[4] = target: T1, Advanced glycosylation end product-specific receptor (Homo sapiens, UniProt Q15109); assay: Inhibition of human recombinant biotinylated receptor for advanced glycation end product expressed in Escherichia coli DE3 assessed as inhibition of binding to amyloid beta (1 to 42) at 20 uM after 60 mins by TMB-ELISA
Summary of the method: (§1)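 Biotinylated human RAGE (1 μg, made in Origami2(DE3) with BirA) incubated on a streptavidin plate with oligomeric Aβ (10 μM stock pre-aggregated 24 h at 4 °C; 1 μL per well). Compound 20 μM in TBS-T/2.5% BSA, 60 min at ambient temperature. Bound Aβ detected with HRP-4G8 (1:1000) for 60 min, then TMB, read at 450 nm. Duplicates, mean ± SD.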

[5] = tested on: Mus musculus; assay: Reduction in human amyloid beta (1 to 42) level in ICR mouse plasma at 25 mg/kg, ip administered 20 mins prior to human amyloid beta (1 to 40)-injection measured after 30 mins by ELISA relative to control; type: functional; design: scale not given: the % may be the effect or the level left; conditions: route intraperitoneal, in the assay text read “human amyloid beta (1 to 42)-injection” for “human amyloid beta (1 to 40)-injection”
Summary of the method: (§2)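 Male ICR mice, 3 months old (n = 4), given test compound 25 mg/kg or vehicle ip. After 20 min, 200 μL of 25 μM human Aβ1−42 in PBS injected into the tail vein and left to circulate 30 min. Retro-orbital blood taken into EDTA tubes before sacrifice. Human Aβ measured in brain extracts (pg/mg protein) and plasma (ng/mL).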

[6] = tested on: Mus musculus; assay: Inhibition of RAGE-mediated influx of human amyloid beta (1 to 42) into ICR mouse brain at 25 mg/kg, ip administered 20 mins prior to human amyloid beta (1 to 40)-injection measured after 30 mins by ELISA relative to control; type: functional; conditions: in the assay text read “human amyloid beta (1 to 42)-injection” for “human amyloid beta (1 to 40)-injection”, route intraperitoneal; summary of the method: as §2
[7] = tested on: Mus musculus; assay: Antialzheimer activity in transgenic mouse expressing PS1/APP swedish mutant assessed as insoluble amyloid beta (1 to 42) level per mg of protein in brain at 50 mg/kg/day, po for 3 months by ELISA (reference value: 513.73 +/- 219.56 ng per mg of protein); type: functional
[8] = tested on: Mus musculus; assay: Procognitive activity in transgenic mouse expressing PS1/APP swedish mutant assessed as spontaneous alteration at 50 mg/kg/day, po administered for 3 months measured after 2 months by Y maze test (reference value: 50.95 +/- 10.8%); type: functional
[9] = target: T1, Advanced glycosylation end product-specific receptor; assay: Binding affinity to human recombinant biotinylated receptor for advanced glycation end product expressed in Escherichia coli DE3 after 1 min by surface plasmon resonance assay
Summary of the method: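 SPR with biotinylated RAGE captured to saturation on Neutravidin-coated chip channels, with a blank reference channel. Running buffer TBS (pH 7.4) with 0.05% Tween 20. Compounds serially diluted 50 to 3.1 μM in 2% DMSO, injected 1 min at 100 μL/min, then 400 s buffer dissociation. Responses reference-subtracted. Constants from a global Langmuir 1:1 fit.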

[10] = tested on: Mus musculus; assay: Antialzheimer activity in transgenic mouse expressing PS1/APP swedish mutant assessed as insoluble amyloid beta (1 to 40) level per mg of protein in brain at 50 mg/kg/day, po for 3 months by ELISA (reference value: 137.38+/- 58.13 ng per mg of protein); type: functional
[11] = target: T1, Advanced glycosylation end product-specific receptor; assay: Inhibition of human recombinant biotinylated receptor for advanced glycation end product expressed in Escherichia coli DE3 assessed as inhibition of binding to amyloid beta (1 to 42) after 60 mins by TMB-ELISA; summary of the method: as §1
[12] = tested on: Mus musculus; assay: Toxicity against transgenic mouse expressing PS1/APP swedish mutant assessed as lethality at 50 mg/kg/day, po administered for 3 months measured after 2 months; type: organism-based; design: route oral; conditions: in vivo, 1461 h
Summary of the method: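 Male APPsw/PS1 transgenic mice, 6 months old (n = 4−5), dosed by oral gavage at 50 mg/(kg·day) until 9 months of age. Lethality was recorded as a side effect during the study. Cognitive function (Y-maze spontaneous alternation) was assessed after 2 months of dosing.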

[13] = tested on: Mus musculus; assay: Antialzheimer activity in transgenic mouse expressing PS1/APP swedish mutant assessed as soluble amyloid beta (1 to 40) level per mg of protein in brain at 50 mg/kg/day, po for 3 months by ELISA (reference value: 8.66 +/- 1.81 ng per mg of protein); type: functional
[14] = tested on: Mus musculus; assay: Antialzheimer activity in transgenic mouse expressing PS1/APP swedish mutant assessed as soluble amyloid beta (1 to 42) level per mg of protein in brain at 50 mg/kg/day, po for 3 months by ELISA (reference value: 17.34 +/- 5.17 ng per mg of protein); type: functional

T1 sequence (Q15109 whole entry): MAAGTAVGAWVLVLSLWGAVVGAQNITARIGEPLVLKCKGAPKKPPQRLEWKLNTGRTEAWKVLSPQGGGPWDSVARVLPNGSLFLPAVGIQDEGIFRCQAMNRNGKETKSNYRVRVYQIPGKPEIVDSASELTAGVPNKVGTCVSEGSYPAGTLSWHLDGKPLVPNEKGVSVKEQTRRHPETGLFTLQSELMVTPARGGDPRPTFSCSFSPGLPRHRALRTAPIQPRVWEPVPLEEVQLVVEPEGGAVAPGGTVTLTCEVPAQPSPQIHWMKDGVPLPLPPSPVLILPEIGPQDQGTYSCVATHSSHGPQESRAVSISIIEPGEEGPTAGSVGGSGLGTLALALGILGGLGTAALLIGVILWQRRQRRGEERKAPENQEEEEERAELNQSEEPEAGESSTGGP
Advanced glycosylation end product-specific receptor (Rattus norvegicus), sequence (Q63495 whole entry): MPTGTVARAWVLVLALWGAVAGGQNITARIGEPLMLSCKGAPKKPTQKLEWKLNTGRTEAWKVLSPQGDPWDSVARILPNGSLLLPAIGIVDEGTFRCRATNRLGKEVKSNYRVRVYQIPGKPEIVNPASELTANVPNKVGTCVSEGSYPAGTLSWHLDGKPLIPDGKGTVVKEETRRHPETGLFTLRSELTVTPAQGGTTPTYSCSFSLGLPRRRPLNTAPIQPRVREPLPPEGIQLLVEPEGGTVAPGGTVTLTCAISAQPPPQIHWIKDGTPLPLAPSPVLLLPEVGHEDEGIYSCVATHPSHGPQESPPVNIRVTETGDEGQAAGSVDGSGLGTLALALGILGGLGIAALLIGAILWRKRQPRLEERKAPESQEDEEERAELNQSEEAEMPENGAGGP

| SMILES | inhibition [4] | other results |
| --- | --- | --- |
| CCN(CC)CCOc1cccc(Nc2nc(C)cc(-c3ccc(OCCC4CCCCC4)cc3)n2)c1 | 49.6% | Activity [1]: Non-toxic; inhibition in vivo at 25 mg/kg [2]: 12.1%; inhibition [3]: Active; Activity [5]: 5% |
| CCN(CC)CCOc1cccc(Nc2nc(C)cc(-c3ccc(OC4CCCCC4)cc3)n2)c1 | 45.6% |  |
| CCN(CC)CCOc1cccc(Nc2nc(-c3ccc(Cl)cc3)cc(-c3ccc(Cl)cc3)n2)c1 | 54% | inhibition in vivo at 25 mg/kg [6]: 34.3%; Activity [7]: 354 ng/mg; Activity [8]: 63.6%; Activity [9]: Dose-dependent effect; Kd [9]: 102 µM; Activity [10]: 98.5 ng/mg; Activity [1]: Non-toxic; IC50 [11]: 16.5 µM; Activity [12]: Non-toxic; Activity [13]: 6.25 ng/mg; inhibition [3]: Active; Activity [5]: 3.7%; Activity [14]: 12 ng/mg |
| CCN(CC)CCOc1ccc(Nc2nc(C)cc(-c3ccc(Oc4ccc5ccccc5c4)cc3)n2)cc1 | 21.4% |  |
| CCN(CC)CCOc1cccc(Nc2nc(-c3ccc(Cl)cc3)cc(N3CCCCC3)n2)c1 | 17.1% |  |
| CCN(CC)CCOc1cccc(Nc2nc(C)cc(C)n2)c1 | 20.8% |  |
| CCN(CC)CCOc1ccc(Nc2nc(C)cc(-c3ccc(OC)cc3)n2)cc1 | 31.7% |  |
| Cc1nc(NC(=O)CCCC(=O)O)nc(C)c1OCc1ccccc1 | inactive |  |
| CCN(CC)CCOc1ccc(Nc2nc(C)cc(N3CCCCC3)n2)cc1 | 43.3% |  |
| CCN(CC)CCOc1ccc(Nc2nc(C)cc(C3CCCCC3)n2)cc1 | 30.6% |  |
| CCN(CC)CCOc1ccc(Nc2nc(C)cc(-c3ccc(Cl)cc3)n2)cc1 | 37.1% |  |
| CCN(CC)CCOc1cccc(Nc2nc(-c3ccc(Cl)cc3)cc(N3CCOCC3)n2)c1 | 3.1% |  |
| CCN(CC)CCOc1ccc(Nc2nc(-c3ccc(Cl)cc3)cc(-c3ccc(Cl)cc3)n2)cc1 | 33.6% |  |
| CCN(CC)CCOc1ccc(Nc2nc(C)cc(-c3ccc(OCCc4ccc(Cl)cc4)cc3)n2)cc1 | inactive |  |
| CCN(CC)CCOc1ccc(Nc2nc(C)cc(-c3ccc(OCc4ccc(Cl)cc4)cc3)n2)cc1 | 12.7% |  |
| CCN(CC)CCOc1cccc(Nc2nc(C)cc(-c3ccc(Cl)cc3)n2)c1 | 41.6% |  |
| CCN(CC)CCOc1cccc(Nc2nc(-c3ccc(Cl)cc3)cc(N3CCN(C)CC3)n2)c1 | 4.5% |  |
| CCN(CC)CCOc1ccc(Nc2nc(C)cc(-c3ccccc3)n2)cc1 | 33% |  |
| CCN(CC)CCCCNc1nc(C)c(OC)c(C)n1 | inactive |  |
| CCN(CC)CCCC(=O)Nc1nc(C)c(O)c(C)n1 | inactive |  |

| SMILES | inhibition [4] | other results |
| --- | --- | --- |
| CCN(CC)CCOc1ccc(Nc2nc(C)cc(-c3ccc(OCCC4CCCCC4)cc3)n2)cc1 | 32.7% |  |
| CCN(CC)CCCCNc1nc(C)c(O)c(C)n1 | inactive |  |
| COc1c(C)nc(NC(=O)CCCO)nc1C | inactive |  |
| CCN(CC)CCOc1ccc(Nc2nc(C)c(O)c(C)n2)cc1 | 16.2% |  |
| CCN(CC)CCOc1ccc(Nc2nc(C)cc(C)n2)cc1 | 16% |  |
| CCN(CC)CCOc1ccc(Nc2nc(C)cc(-c3ccc(OC4CCCCC4)cc3)n2)cc1 | 32.6% |  |
| CCN(CC)CCOc1ccc(Nc2nc(C)cc(-c3ccc(OCCc4ccccc4)cc3)n2)cc1 | inactive |  |
| CCN(CC)CCOc1cccc(Nc2nc(C)cc(-c3ccc(OC)cc3)n2)c1 | 30.9% |  |
| CCN(CC)CCOc1ccccc1Nc1nc(-c2ccc(Cl)cc2)cc(-c2ccc(Cl)cc2)n1 | 70.8% | Activity [1]: Non-toxic; IC50 [11]: 4.6 µM; inhibition in vivo at 25 mg/kg [2]: 18.3%; inhibition [3]: Active; Activity [5]: 2.8% |
| CCN(CC)CCOc1ccc(Nc2nc(C)cc(Nc3ccccc3)n2)cc1 | 32.7% |  |
| CCN(CC)CCOc1ccc(Nc2nc(C)c(OCc3ccccc3)c(C)n2)cc1 | 14.6% |  |
| CCN(CC)CCOc1ccc(Nc2nc(C)cc(-c3ccc(Oc4ccc(Cl)cc4)cc3)n2)cc1 | 21.1% |  |
| CCN(CC)CCOc1ccccc1Nc1nc(C)cc(-c2ccc(Cl)cc2)n1 | 47.2% |  |
| CCN(CC)CCCC(=O)Nc1nc(C)c(OCc2ccccc2)c(C)n1 | inactive |  |
| CCN(CC)CCOc1cccc(Nc2nc(-c3ccc(Cl)cc3)cc(-n3cccc3)n2)c1 | 26.3% |  |
| CCN(CC)CCCCNc1nc(C)c(OCc2ccccc2)c(C)n1 | inactive |  |
| Cc1nc(NC(=O)CCCO)nc(C)c1OCc1ccccc1 | inactive |  |
| COc1c(C)nc(NC(=O)CCCC(=O)O)nc1C | inactive |  |
| CCN(CC)CCCC(=O)Nc1nc(C)c(OC)c(C)n1 | inactive |  |
